Four compounds from ChEMBL document CHEMBL1128281 (J Med Chem, 1995) can be followed below.

Test [1] deals with Rattus norvegicus. Put plainly: Social interaction of rats was determined after 1 hr of intraperitoneal administration at 10 mg/kg. It is filed as functional. Summed up:
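Pairs of male Wistar rats (200–275 g) were acclimated to the arena for 8 min on two consecutive days. On day 3, unfamiliar rats (six pairs/group) got drug or vehicle, and 30 or 60 min later they were paired and observed for 5 min. Social interaction time and total activity were compared with controls by one-way ANOVA and Duncan's test.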

Test [2] has as its system Rattus norvegicus. As to the kind of experiment: Antipsychotic efficacy of compound at intraperitoneal dose of 20 mg/kg on 1.8 (A10 units) dopamine neurons in the mesolimbic region of rat. It is filed as functional. The essentials:
(§1)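 Male Wistar rats (280–360 g) were dosed ip once daily for 21 days with compound suspended in distilled water plus 1 drop Tween 80; vehicle rats served as controls. Sampling began 2 h after the last dose under chloral hydrate anesthesia (400 mg/kg ip). Spontaneously active A9 and A10 dopamine units were counted per 12 tracks. Groups were compared by one-way ANOVA with Newman–Keuls post hoc.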

For test [3], the system named is Rattus norvegicus. Put plainly: Side effect liability of compound at intraperitoneal dose of 20 mg/kg on 13.7 (A9 units)dopamine neurons in the nigrostriatal in rat. In kind it is functional. Summed up: as §1
Test [4] has as its system Rattus norvegicus. Put plainly: Intracranial self stimulation in rat was determined after 1 hr of intraperitoneal administration of the compound. In kind it is functional. Particulars: ip. Summed up:
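Male Wistar rats (300–400 g) with chronic electrodes in the medial forebrain bundle at the preoptic level, trained after 2 weeks of recovery to lever-press for biphasic square-wave pulse trains. Once baseline responding was stable, drug was given (3–6 per dose group) and compared with nondrug controls. ED50 was calculated by linear regression on percent change from control.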

The test system of test [5] is Rattus norvegicus. As to the kind of experiment: Pole climb avoiding activity in rats was determined after 1 hr of intraperitoneal administration of the compound. It is filed as functional. Particulars: ip. Summed up: (§2)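 Male Long Evans rats trained to 80% avoidance in a discrete-trial signaled pole-climb paradigm: 25 trials per 50 min session, maximum 26 s of shock per trial. Distilled water or drug was given ip, 6 per dose group, at a 60 min pretreatment. Avoidance responses and escape failures were compared with water controls. ED50 by linear regression.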

For test [6], the system named is Rattus norvegicus. Put plainly: Pole climb escape failures of rats was determined after 1 hr of intraperitoneal administration of the compound. Particulars: ip. In kind it is functional. The essentials: as §2
Test [7] has as its system Rattus norvegicus. Put plainly: Induction of catalepsy in rats was determined after 1 hr of intraperitoneal administration at 80 mg/kg. It is filed as functional. The essentials:
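Male Wistar rats (150–250 g, 6–10/dose group) were dosed ip with compound or distilled water. Every hour for 6 h after dosing, the forepaws were placed on an elevated wooden bar, and a rat was scored cataleptic if the paws stayed on the bar for 60 s.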

For test [8], the species on record is Rattus norvegicus. As to the kind of experiment: Ability to block apomorphine-induced stereotypy in rats. It is filed as functional. Summed up: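 Male Wistar rats (150–250 g), 6–10 per dose group, given distilled water or test drug ip; apomorphine 1.5 mg/kg sc 50 min later. Rats were placed singly in cages and scored 10 min afterwards for continuous stereotyped licking or sniffing. Inhibition was the number of animals protected versus controls. ED50 was obtained by probit analysis.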

Test [9] has as its system Rattus norvegicus. As to the kind of experiment: Antagonistic activity administered intraperitoneally on head twitches induced by 5- HTP. Particulars: ip. In kind it is functional. The essentials: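 Male Wistar rats (180–280 g), groups of eight. L-5-HTP given ip (240 mg/10 mL distilled water with Tween 80); compounds given ip 30 min after 5-HTP. At 60 min post-5-HTP, head twitches were counted for 10 min per rat under white noise, then expressed as percent change from vehicle. Dose–response used 3–4 dose groups; ED50 by linear regression.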

Another test is filed under the species Mus musculus. As to the kind of experiment: Ability to inhibit apomorphine-induced climbing behavior in mice. It is filed as functional. The essentials:
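Male CD-1 mice (18–30 g) were adapted for 1 h in wire-mesh cages, 8 per dose group. Distilled water or drug was given ip 30 or 60 min before apomorphine 1.5 mg/kg sc.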

Test [10] concerns Rattus norvegicus. As to the kind of experiment: Social interaction of rats was determined after 1 hr of intraperitoneal administration at […]. It is filed as functional.
In test [11] the test system is Rattus norvegicus. Put plainly: Antipsychotic efficacy of compound at intraperitoneal dose of 0.5 mg/kg on 6.8 (A10 units) dopamine neurons in the mesolimbic region of rat. In kind it is functional.
Test [12] relates to Rattus norvegicus. Put plainly: Side effect liability of compound at intraperitoneal dose of 0.5 mg/kg on 6.2 (A9 units)dopamine neurons in the nigrostriatal in rat. It is filed as functional.
For test [13], the system named is Rattus norvegicus. Put plainly: Induction of catalepsy in rats was determined after 2 hr of intraperitoneal administration of the compound. It is filed as functional. Particulars: ip. Summed up:
(§3)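 Male Wistar rats (150–250 g), 6–10 per dose group, dosed ip with distilled water or drug. Each hour for 6 h, forepaws were placed on an elevated wooden bar; remaining there 60 s counted as cataleptic.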

Test [14] has as its target T1, 5-hydroxytryptamine receptor 1A (Mus musculus, UniProt Q64264).
T1 sequence (Q64264 whole entry): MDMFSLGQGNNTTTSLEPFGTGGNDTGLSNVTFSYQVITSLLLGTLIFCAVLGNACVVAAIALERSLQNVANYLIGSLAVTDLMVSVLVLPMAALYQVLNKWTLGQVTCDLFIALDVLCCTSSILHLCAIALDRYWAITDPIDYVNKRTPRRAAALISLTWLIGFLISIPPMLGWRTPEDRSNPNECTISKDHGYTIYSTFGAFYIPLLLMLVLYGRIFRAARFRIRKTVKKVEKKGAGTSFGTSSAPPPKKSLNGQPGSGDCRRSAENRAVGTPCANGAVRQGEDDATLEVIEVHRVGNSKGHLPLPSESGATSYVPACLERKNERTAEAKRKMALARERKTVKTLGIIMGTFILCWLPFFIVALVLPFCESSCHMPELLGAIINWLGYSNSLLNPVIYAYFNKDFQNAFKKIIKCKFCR
As to the kind of experiment: Binding affinity against 5-hydroxytryptamine 1A receptor was determined using [3H]-8-OH-DPAT radioligand.

For test [15], the target named is 5-hydroxytryptamine receptor 2A (Bos taurus, UniProt Q75Z89). As to the kind of experiment: Binding affinity against 5-hydroxytryptamine 2 receptor was determined using [ [3H]spiperone radioligand.
Sequence of 5-hydroxytryptamine receptor 2A (Q75Z89 whole entry): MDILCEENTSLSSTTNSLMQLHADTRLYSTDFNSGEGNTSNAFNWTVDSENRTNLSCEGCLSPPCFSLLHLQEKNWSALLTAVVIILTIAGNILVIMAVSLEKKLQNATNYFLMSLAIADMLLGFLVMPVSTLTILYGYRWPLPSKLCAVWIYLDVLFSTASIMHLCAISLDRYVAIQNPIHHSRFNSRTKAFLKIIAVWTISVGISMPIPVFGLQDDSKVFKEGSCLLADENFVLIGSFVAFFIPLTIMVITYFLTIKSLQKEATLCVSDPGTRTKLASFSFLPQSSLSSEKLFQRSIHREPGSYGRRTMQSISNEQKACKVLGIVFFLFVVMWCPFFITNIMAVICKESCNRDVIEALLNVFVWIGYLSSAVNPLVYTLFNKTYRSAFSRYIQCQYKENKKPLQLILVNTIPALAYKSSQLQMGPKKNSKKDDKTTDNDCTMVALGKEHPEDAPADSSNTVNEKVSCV
The target in test [16] is Serotonin 2 (5-HT2) receptor (Rattus norvegicus, UniProt P30994+P08909+P14842). As to the kind of experiment: Affinity for 5-hydroxytryptamine 2 receptor binding sites by its ability to displace [3H]spiperone from rat frontal cortex.
A further test addresses D(1A) dopamine receptor (Mus musculus, UniProt Q61616). Put plainly: Binding affinity against Dopamine receptor D1 was determined using [3H]SCH-23390 radioligand.
In test [17] the target is Muscarinic acetylcholine receptor M3 (Rattus norvegicus, UniProt P08483). As to the kind of experiment: Binding affinity against Muscarinic acetylcholine receptor using [3H]quinuclidinyl benzilate.
Sequence of Muscarinic acetylcholine receptor M3 (P08483 whole entry): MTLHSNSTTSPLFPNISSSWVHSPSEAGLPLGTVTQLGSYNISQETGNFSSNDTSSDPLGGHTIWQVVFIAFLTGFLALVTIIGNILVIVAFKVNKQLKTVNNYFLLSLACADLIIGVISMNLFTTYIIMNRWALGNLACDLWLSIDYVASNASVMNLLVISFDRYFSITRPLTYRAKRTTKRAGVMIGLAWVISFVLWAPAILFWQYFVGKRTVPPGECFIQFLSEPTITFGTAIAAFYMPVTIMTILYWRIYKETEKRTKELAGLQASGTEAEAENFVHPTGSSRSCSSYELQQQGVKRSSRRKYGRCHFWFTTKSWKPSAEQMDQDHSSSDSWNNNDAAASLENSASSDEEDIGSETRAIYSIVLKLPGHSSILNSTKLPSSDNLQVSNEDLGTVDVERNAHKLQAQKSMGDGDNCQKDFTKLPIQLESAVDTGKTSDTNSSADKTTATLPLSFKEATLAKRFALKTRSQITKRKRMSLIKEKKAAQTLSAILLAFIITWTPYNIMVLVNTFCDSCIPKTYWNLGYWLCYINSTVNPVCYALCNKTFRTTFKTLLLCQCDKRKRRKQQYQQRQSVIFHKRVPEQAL
Test [18] has as its system Rattus norvegicus. As to the kind of experiment: Social interaction of rats was determined after 1 hr of intraperitoneal administration at 1 mg/kg. It is filed as functional. The essentials: (§4)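 Pairs of male Wistar rats (200–275 g) were acclimated to the arena for 8 min on two days. On day 3, unfamiliar pairs were formed, six pairs per group, and dosed with drug or vehicle. Interaction time and total activity were compared by one-way ANOVA with Duncan's test.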

In test [19] the test system is Rattus norvegicus. As to the kind of experiment: Side effect liability of compound at intraperitoneal dose of 5 mg/kg on 16.1 (A9 units)dopamine neurons in the nigrostriatal in rat. In kind it is functional.
Test [20] relates to Rattus norvegicus. Put plainly: Antipsychotic efficacy of compound at intraperitoneal dose of 10 mg/kg on 6.1 (A10 units)dopamine neurons in the mesolimbic in rat. It is filed as functional.
Test [21] relates to Rattus norvegicus. Put plainly: Antipsychotic efficacy of compound at intraperitoneal dose of 5 mg/kg on 6.1 dopamine neurons in the mesolimbic (A10) units in rat. In kind it is functional.
Test [22] has as its system Rattus norvegicus. Put plainly: Side effect liability of compound at intraperitoneal dose of 10 mg/kg on 16.1 (A9 units) dopamine neurons in the nigrostriatal in rat. In kind it is functional.
For test [23], the system named is Rattus norvegicus. As to the kind of experiment: Intracranial self stimulation in rat was determined after 1 hr of oral administration of the compound. It is filed as functional.
Test [24] has as its system Rattus norvegicus. As to the kind of experiment: Induction of catalepsy in rats was determined after 1 hr of intraperitoneal administration of the compound. Particulars: ip. It is filed as functional. Summed up:
as §3

Test [25] deals with Sigma non-opioid intracellular receptor 1 (Homo sapiens, UniProt Q99720). As to the kind of experiment: Binding affinity against sigma receptor using [3H]-( +)-SKF10,047 radioligand.
Sequence of Sigma non-opioid intracellular receptor 1 (Q99720 whole entry): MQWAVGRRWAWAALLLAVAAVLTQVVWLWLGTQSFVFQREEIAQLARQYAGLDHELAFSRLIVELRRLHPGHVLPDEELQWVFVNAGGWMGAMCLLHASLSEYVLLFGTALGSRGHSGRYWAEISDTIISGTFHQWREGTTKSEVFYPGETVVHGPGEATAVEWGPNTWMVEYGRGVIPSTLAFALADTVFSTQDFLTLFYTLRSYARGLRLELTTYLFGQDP
Test [26] has as its system Rattus norvegicus. Put plainly: Social interaction of rats was determined after 1 hr of intraperitoneal administration at 0.5 mg/kg. It is filed as functional. Summed up:
as §4

Usually ED50 stands for the dose at which the effect has come halfway, by size or by number of responders. By IC50 is commonly meant the point on the concentration scale where inhibition reaches its midpoint. A lower IC50 goes with inhibition by little substance.

Sequence of D(1A) dopamine receptor (Q61616 whole entry): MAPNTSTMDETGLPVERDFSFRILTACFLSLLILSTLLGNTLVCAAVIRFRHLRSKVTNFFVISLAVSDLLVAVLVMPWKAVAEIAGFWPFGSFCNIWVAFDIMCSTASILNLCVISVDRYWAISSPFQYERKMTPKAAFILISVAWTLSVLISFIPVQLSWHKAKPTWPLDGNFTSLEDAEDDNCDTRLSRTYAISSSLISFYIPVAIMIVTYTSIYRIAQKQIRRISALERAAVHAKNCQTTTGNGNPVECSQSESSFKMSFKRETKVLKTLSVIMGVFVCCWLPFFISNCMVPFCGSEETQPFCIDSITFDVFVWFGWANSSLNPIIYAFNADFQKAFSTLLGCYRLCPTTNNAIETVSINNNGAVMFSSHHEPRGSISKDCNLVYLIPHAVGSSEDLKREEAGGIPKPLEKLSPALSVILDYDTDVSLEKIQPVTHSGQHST

Take `CN1CCN(C2=Nc3cc(Cl)ccc3Nc3ccccc32)CC1` [CLOZAPINE]: the Activity is 39% in the test with Rattus norvegicus [1] and 0% in the test with Rattus norvegicus [7]. Also, the Change in the test on Rattus norvegicus [2] is -79%; with Rattus norvegicus [3], 37%. The ED50 was 7.4 mg/kg in the test on Rattus norvegicus [4]; 11.3 mg/kg in the test on Rattus norvegicus [5]; 29.3 mg/kg in the test on Rattus norvegicus [6]; over 40 mg/kg in the test filed under Rattus norvegicus [8]; 0.43 mg/kg with Rattus norvegicus [9].
`O=C(CCCN1CCC(O)(c2ccc(Cl)cc2)CC1)c1ccc(F)cc1` [HALOPERIDOL]: the ED50 in the test listed under Mus musculus amounted to 0.11 mg/kg; in the test with Rattus norvegicus [4], 0.077 mg/kg; in the test on Rattus norvegicus [5], 0.043 mg/kg; with Rattus norvegicus [6], 0.22 mg/kg; in the test on Rattus norvegicus [13], 0.65 mg/kg; in the test listed under Rattus norvegicus [8] it was 0.6 mg/kg. The same compound showed a 50% effective dose (ED50) in the test on Rattus norvegicus [9] of 0.29 mg/kg. Also, the Activity in the test with Rattus norvegicus [10] was -26%. The results for the Change in the test on Rattus norvegicus [11] and with Rattus norvegicus [12] were -35% and -30%, respectively.
Turning to `COc1cc(C(C)=O)ccc1OCCCN1CCC(c2noc3cc(F)ccc23)CC1` [ILOPERIDONE], the IC50 in test [14] was 210 nM; in [15], 9 nM; in test [16], 9 nM; on D(1A) dopamine receptor, 750 nM; in [17], over 1000 nM; in test [25], 64 nM. Further, the 50% effective dose (ED50) in the test filed under Mus musculus came to 0.095 mg/kg; in the test on Rattus norvegicus [4] it was 0.15 mg/kg; with Rattus norvegicus [23], 1.03 mg/kg; in the test on Rattus norvegicus [5] it was 0.7 mg/kg; in the test with Rattus norvegicus [6] it was 5.2 mg/kg; in the test with Rattus norvegicus [24], 30.7 mg/kg. The values for the ED50 in the test filed under Rattus norvegicus [8] and with Rattus norvegicus [9] were 34.8 mg/kg and 0.07 mg/kg, respectively. In addition, in the test on Rattus norvegicus [18], the Activity turned out to be 31%. In addition, the Change was 81% in the test on Rattus norvegicus [19], -40% with Rattus norvegicus [20], -41% in the test on Rattus norvegicus [21] and 45% in the test with Rattus norvegicus [22].
Regarding `Cc1nc2n(c(=O)c1CCN1CCC(c3noc4cc(F)ccc34)CC1)CCCC2` [RISPERIDONE], the ED50 was 0.062 mg/kg in the test listed under Mus musculus; 0.13 mg/kg in the test on Rattus norvegicus [4]; 0.48 mg/kg with Rattus norvegicus [5]; 1.3 mg/kg with Rattus norvegicus [6]; 5.7 mg/kg with Rattus norvegicus [24]; 3.2 mg/kg in the test listed under Rattus norvegicus [8]. Also, the Activity in the test with Rattus norvegicus [26] was determined as 27%.
